According to ChEMBL document CHEMBL2216753, “Novel 1,4-benzoxazine and 1,4-benzodioxine inhibitors of angiogenesis” (Eur J Med Chem, 2012):
Active and inactive are the calls of the source. The rule behind the calls is not given here.

Legend:
Gallus gallus = organism: Gallus gallus; test: Antiangiogenic activity in chicken embryo chorioallantoic membrane model at 250 nmol/disc after 3 days; type: functional, tissue-based
MCF7 [1] = test: Antiproliferative activity against human MCF7 cells after 4 days by coulter counter method; type: functional, cell-based; settings: MCF7, 96 h
HeLa [2] = test: Cytotoxicity against human HeLa cells at 100 uM after 3 days by coulter counter method; type: cell-based; settings: 72 h
Outline: (§1)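 Cells seeded at 10,000 cells per cm2; after 16 h, fresh medium with test compound added. Cells trypsinized and counted with a Coulter counter on day 4 (BAEC, HeLa, MCF-7) or day 7 (HMEC-1). Cytotoxicity (cell death) was judged after 3 days in culture. HMEC-1 grown in EGM-2 with supplements and growth factors.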

MAEC [3] = test: Antimigratory activity against mouse MAEC cell migration after 5 hrs by wound closure assay; type: functional, cell-based
Outline: (§2)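 Confluent MAEC monolayers wounded with a 1.0-mm wide micropipette tip, then incubated in fresh medium with test compound. Wounds photographed after 5 h and width calculated from digital images. Mean ± SD of 2–4 independent experiments; Student t test, p < 0.05 significant.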

MCF7 [4] = test: Cytotoxicity against human MCF7 cells at 100 uM after 3 days by coulter counter method; type: cell-based; settings: mcf7, 72 h; outline: as §1
[5] = Cytotoxicity against human HMEC1 cells at 100 uM after 3 days by coulter counter method; type: cell-based; settings: hmec-1, 72 h; outline: as §1
HeLa [6] = test: Antiproliferative activity against human HeLa cells after 4 days by coulter counter method; type: functional, cell-based; settings: 96 h
[7] = Cytotoxicity against human HMEC1 cells at 30 uM after 3 days by coulter counter method; type: cell-based; settings: hmec-1, 72 h; outline: as §1
HMEC-1 = test: Antiangiogenic activity in human HMEC1 cells assessed as inhibition of tube formation after 4 to 6 hrs by matrigel assay; type: functional, cell-based
Outline: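 HMEC-1 (60,000 cells) seeded on matrigel (10 mg/mL) after 30 min gelling at 37 °C, in DMEM containing test compound; after 4–6 h cells photographed and tubes scored 0 (none) to 3 (maximal, like untreated control). Mean ± SD of 2–4 independent experiments; Student t test, p < 0.05 significant.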

[8] = Antiproliferative activity against human HMEC1 cells after 7 days by coulter counter method; type: functional, cell-based; settings: HMEC-1, 168 h
[9] = Antimigratory activity against mouse MAEC cell migration at 10 uM after 5 hrs by wound closure assay; type: functional; outline: as §2
MAEC [10] = test: Antimigratory activity against mouse MAEC cell migration at 30 uM after 5 hrs by wound closure assay; type: functional; outline: as §2
[11] = Cytotoxicity against bovine BAEC cells at 100 uM after 3 days by coulter counter method; type: cell-based, Bos taurus; settings: cattle, 72 h; outline: as §1
[12] = Cytotoxicity against bovine BAEC cells at 30 uM after 3 days by coulter counter method; type: cell-based, Bos taurus; settings: cattle, 72 h; outline: as §1
[13] = Antiproliferative activity against bovine BAEC cells after 4 days by coulter counter method; type: functional, cell-based; settings: Bos taurus, 96 h
HeLa [14] = test: Cytotoxicity against human HeLa cells at 30 uM after 3 days by coulter counter method; type: cell-based; settings: 72 h; outline: as §1
MCF7 [15] = test: Cytotoxicity against human MCF7 cells at 30 uM after 3 days by coulter counter method; type: cell-based; settings: mcf7, 72 h; outline: as §1

SMILES	inhibition (Gallus gallus)	IC50 (MCF7 [1])	Activity (HeLa [2])	Activity (MCF7 [4])	Activity [5]	IC50 (HeLa [6])	IC50 [8]	Activity [11]	IC50 [13]	also measured
CN1CC(C)(COc2ccc(C(=N)N)cc2)Oc2cc(N(CC(=O)O)Cc3cccc(F)c3)ccc21 (stereo unspecified)	inactive									
CN1CC(C)(COc2ccc(C(=N)N)cc2)Oc2ccc(N(CC(=O)O)Cc3ccc(F)cc3)cc21 (stereo unspecified)	inactive									
CCOC(=O)C(=O)N(Cc1ccc(F)c(F)c1)c1ccc2c(c1)N(C)CC(C)(COc1ccc(C(=N)N)cc1)O2 (stereo unspecified)	Active	6.3 µM	Toxic	Toxic	Toxic	14 µM	8.3 µM	Toxic	7.4 µM	inhibition (MAEC [3]): Dose-dependent effect; Activity [7]: Non-toxic; inhibition (HMEC-1): Dose-dependent effect; inhibition at 10 µM [9]: 50%; inhibition (MAEC [10]): Active; Activity [12]: Non-toxic; Activity (HeLa [14]): Non-toxic; Activity (MCF7 [15]): Non-toxic
CCOC(=O)CN(Cc1cccc(F)c1)c1ccc2c(c1)N(C)CC(C)(COc1ccc(C#N)cc1)O2 (stereo unspecified)		> 100 µM	Toxic	Toxic	Toxic	> 100 µM	> 100 µM	Toxic	> 100 µM	inhibition (MAEC [3]): Dose-dependent effect
CN1CC(C)(COc2ccc(C(=N)N)cc2)Oc2cc(N(CC(=O)O)Cc3ccc(F)c(F)c3)ccc21 (stereo unspecified)	inactive									
CCOC(=O)C(=O)N(Cc1cccc(F)c1)c1ccc2c(c1)N(C)CC(C)(COc1ccc(C(=N)N)cc1)O2 (stereo unspecified)	Active									inhibition (MAEC [3]): Dose-dependent effect; inhibition (HMEC-1): Dose-dependent effect; inhibition (MAEC [10]): Active
CN1CC(C)(COc2ccc(C(=N)N)cc2)Oc2ccc(N(Cc3ccc(F)cc3)C(=O)C(=O)O)cc21 (stereo unspecified)	inactive									
CN1CC(C)(CO)Oc2cc(N(Cc3ccccc3)C(=O)C(=O)O)ccc21 (stereo unspecified)						> 100 µM			> 100 µM	
CCOC(=O)CN(Cc1ccc(F)cc1)c1ccc2c(c1)OC(C)(COc1ccc(C#N)cc1)CN2C (stereo unspecified)		> 100 µM	Toxic	Toxic	Toxic	> 100 µM	> 100 µM	Toxic	50 µM	
CN1CC(C)(COc2ccc(C(=N)N)cc2)Oc2ccc(N(Cc3ccc(F)c(F)c3)C(=O)C(=O)O)cc21 (stereo unspecified)	inactive									
CN1CC(C)(COc2ccc(C(=N)N)cc2)Oc2cc(N(CC(=O)O)Cc3cc(F)cc(F)c3)ccc21 (stereo unspecified)	inactive									
CN1CC(C)(COc2ccc(C(=N)N)cc2)Oc2cc(N(Cc3ccc(F)cc3)C(=O)C(=O)O)ccc21 (stereo unspecified)	inactive									
CN1CC(C)(COc2ccc(C(=N)N)cc2)Oc2ccc(N(CC(=O)O)Cc3cccc(F)c3)cc21 (stereo unspecified)	inactive									
N=C(N)c1ccc(OCC2COc3ccc(N(Cc4ccccc4)C(=O)C(=O)O)cc3O2)cc1 (stereo unspecified)	inactive					> 100 µM			> 100 µM	
CN1CC(C)(COc2ccc(C(=N)N)cc2)Oc2cc(N(Cc3ccc(F)c(F)c3)C(=O)C(=O)O)ccc21 (stereo unspecified)	inactive									
CN1CC(C)(COc2ccc(C(=N)N)cc2)Oc2cc(N(Cc3cccc(F)c3)C(=O)C(=O)O)ccc21 (stereo unspecified)	inactive									

SMILES	inhibition (Gallus gallus)	IC50 (MCF7 [1])	Activity (HeLa [2])	Activity (MCF7 [4])	Activity [5]	IC50 (HeLa [6])	IC50 [8]	Activity [11]	IC50 [13]	also measured
CN1CC(C)(COc2ccc(C(=N)N)cc2)Oc2ccc(N(CC(=O)O)Cc3cc(F)cc(F)c3)cc21 (stereo unspecified)	inactive									
CN1CC(C)(COc2ccc(C(=N)N)cc2)Oc2ccc(N(Cc3cc(F)cc(F)c3)C(=O)C(=O)O)cc21 (stereo unspecified)	inactive									
CN1CC(C)(COc2ccc(C(=N)N)cc2)Oc2ccc(N(CC(=O)O)Cc3ccc(F)c(F)c3)cc21 (stereo unspecified)	inactive									
CCOC(=O)C(=O)N(Cc1cc(F)cc(F)c1)c1ccc2c(c1)N(C)CC(C)(COc1ccc(C(=N)N)cc1)O2 (stereo unspecified)	Active	5.2 µM	Toxic	Toxic	Toxic	6.9 µM	7.8 µM	Toxic	11 µM	inhibition (MAEC [3]): Dose-dependent effect; Activity [7]: Non-toxic; inhibition (HMEC-1): Dose-dependent effect; inhibition at 10 µM [9]: 50%; inhibition (MAEC [10]): Active; Activity [12]: Non-toxic; Activity (HeLa [14]): Non-toxic; Activity (MCF7 [15]): Non-toxic
CCOC(=O)CN(Cc1cc(F)cc(F)c1)c1ccc2c(c1)N(C)CC(C)(COc1ccc(C#N)cc1)O2 (stereo unspecified)		> 100 µM	Toxic	Toxic	Toxic	> 100 µM	> 100 µM	Toxic	> 100 µM	
CCOC(=O)C(=O)N(Cc1ccc(F)c(F)c1)c1ccc2c(c1)OC(C)(COc1ccc(C(=N)N)cc1)CN2C (stereo unspecified)	Active	5.8 µM	Toxic	Toxic	Toxic	11 µM	6.7 µM	Toxic	4.9 µM	inhibition (MAEC [3]): Dose-dependent effect; Activity [7]: Non-toxic; inhibition (HMEC-1): Dose-dependent effect; inhibition at 10 µM [9]: 50%; inhibition (MAEC [10]): Active; Activity [12]: Non-toxic; Activity (HeLa [14]): Non-toxic; Activity (MCF7 [15]): Non-toxic
CCOC(=O)C(=O)N(Cc1ccc(F)cc1)c1ccc2c(c1)OC(C)(COc1ccc(C(=N)N)cc1)CN2C (stereo unspecified)	Active	6.3 µM	Toxic	Toxic	Toxic	14 µM	7.6 µM	Toxic	6.9 µM	inhibition (MAEC [3]): Dose-dependent effect; Activity [7]: Non-toxic; inhibition (HMEC-1): Dose-dependent effect; inhibition at 10 µM [9]: 50%; inhibition (MAEC [10]): Active; Activity [12]: Non-toxic; Activity (HeLa [14]): Non-toxic; Activity (MCF7 [15]): Non-toxic
Cc1cc(C)c(/C=C2\C(=O)Nc3ccccc32)[nH]1										inhibition (MAEC [3]): Dose-dependent effect
CN1CC(C)(COc2ccc(C(=N)N)cc2)Oc2cc(N(CC(=O)O)Cc3ccc(F)cc3)ccc21 (stereo unspecified)	inactive									
CCOC(=O)CN(Cc1cc(F)cc(F)c1)c1ccc2c(c1)OC(C)(COc1ccc(C#N)cc1)CN2C (stereo unspecified)		54 µM	Toxic	Toxic	Toxic	> 100 µM	49 µM	Toxic	25 µM	
CN1CC(C)(COc2ccc(C(=N)N)cc2)Oc2cc(N(Cc3cc(F)cc(F)c3)C(=O)C(=O)O)ccc21 (stereo unspecified)	inactive									
N=C(N)c1ccc(OCC2COc3cc(N(Cc4ccccc4)C(=O)C(=O)O)ccc3O2)cc1 (stereo unspecified)	inactive					> 100 µM			> 100 µM	
CCOC(=O)C(=O)N(Cc1cccc(F)c1)c1ccc2c(c1)OC(C)(COc1ccc(C(=N)N)cc1)CN2C (stereo unspecified)	Active	3.8 µM	Toxic	Toxic	Toxic	7.7 µM	7.9 µM	Toxic	6.5 µM	inhibition (MAEC [3]): Dose-dependent effect; Activity [7]: Non-toxic; inhibition (HMEC-1): Dose-dependent effect; inhibition at 10 µM [9]: 50%; inhibition (MAEC [10]): Active; Activity [12]: Non-toxic; Activity (HeLa [14]): Non-toxic; Activity (MCF7 [15]): Non-toxic
CN1CC(C)(CO)Oc2cc(N(Cc3cc(F)cc(F)c3)C(=O)C(=O)O)ccc21 (stereo unspecified)						> 100 µM			> 100 µM	
CCOC(=O)C(=O)N(Cc1ccc(F)cc1)c1ccc2c(c1)N(C)CC(C)(COc1ccc(C(=N)N)cc1)O2 (stereo unspecified)	Active	5.5 µM	Toxic	Toxic	Toxic	14 µM	8.4 µM	Toxic	6.6 µM	inhibition (MAEC [3]): Dose-dependent effect; Activity [7]: Non-toxic; inhibition (HMEC-1): Dose-dependent effect; inhibition at 10 µM [9]: 50%; inhibition (MAEC [10]): Active; Activity [12]: Non-toxic; Activity (HeLa [14]): Non-toxic; Activity (MCF7 [15]): Non-toxic
CN1CC(C)(COc2ccc(C(=N)N)cc2)Oc2ccc(N(Cc3cccc(F)c3)C(=O)C(=O)O)cc21 (stereo unspecified)	inactive									
